Calls of active or inactive are those of the source. No cut-off for these calls is given here.

In assay [1] the target is T1, P2X purinoceptor 2 (Rattus norvegicus) (UniProt P49653).
T1 sequence (whole entry): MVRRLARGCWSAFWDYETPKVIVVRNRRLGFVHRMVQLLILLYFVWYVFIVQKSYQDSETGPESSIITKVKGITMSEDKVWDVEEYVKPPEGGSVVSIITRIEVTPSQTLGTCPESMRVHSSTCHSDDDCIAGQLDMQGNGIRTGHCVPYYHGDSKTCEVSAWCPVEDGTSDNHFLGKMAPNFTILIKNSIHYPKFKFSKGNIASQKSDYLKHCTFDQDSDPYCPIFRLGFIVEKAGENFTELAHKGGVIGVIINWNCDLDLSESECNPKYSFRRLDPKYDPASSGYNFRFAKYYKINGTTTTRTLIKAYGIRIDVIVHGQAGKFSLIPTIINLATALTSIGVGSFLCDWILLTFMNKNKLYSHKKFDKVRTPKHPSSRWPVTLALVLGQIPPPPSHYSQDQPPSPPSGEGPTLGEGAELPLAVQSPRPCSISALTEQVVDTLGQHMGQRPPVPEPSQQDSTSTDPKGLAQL
As to the kind of experiment: Antagonist activity at rat P2X2 receptor expressed in Xenopus laevis oocytes assessed as reduction in ATP-induced channel currents at 100 uM by TEVC electrophysiology assay relative to control. In kind it is cell-based. Conditions: Oocyte. In outline: (§1)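 Two-electrode voltage clamp at −70 mV in low divalent-cation solution, oocytes incubated 1–2 days at 16–18 °C after 50 nL cRNA injection: rP2X1 and rP2X4 at 0.5 mg/mL, rP2X2 0.1 mg/mL, rP2X7 25 μg/mL. ATP 10 μM for rP2X1 and rP2X2, 30 μM for rP2X4 and rP2X7. Compound applied 3 min without perfusion. Currents normalized to control; three oocytes from two frogs.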

Assay [2] addresses T2, P2X purinoceptor 7 (Homo sapiens, UniProt Q99572).
T2 sequence (Q99572 whole entry): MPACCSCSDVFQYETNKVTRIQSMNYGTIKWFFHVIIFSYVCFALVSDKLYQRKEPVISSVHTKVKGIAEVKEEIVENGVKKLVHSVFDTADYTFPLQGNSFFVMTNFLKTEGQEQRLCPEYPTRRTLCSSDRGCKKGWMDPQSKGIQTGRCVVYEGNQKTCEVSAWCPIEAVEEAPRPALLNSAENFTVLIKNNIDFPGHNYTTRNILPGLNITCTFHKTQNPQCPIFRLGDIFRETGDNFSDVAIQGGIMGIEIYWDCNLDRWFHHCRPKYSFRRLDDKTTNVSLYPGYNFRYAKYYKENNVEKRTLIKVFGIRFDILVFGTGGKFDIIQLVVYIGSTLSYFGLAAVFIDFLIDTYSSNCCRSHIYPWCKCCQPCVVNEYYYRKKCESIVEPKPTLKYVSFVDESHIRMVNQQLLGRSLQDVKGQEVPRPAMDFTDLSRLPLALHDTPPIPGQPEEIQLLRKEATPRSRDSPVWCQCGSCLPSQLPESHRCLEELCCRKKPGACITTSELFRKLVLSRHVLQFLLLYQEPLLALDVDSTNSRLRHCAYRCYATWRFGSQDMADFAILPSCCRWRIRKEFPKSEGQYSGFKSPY
As to the kind of experiment: (§2) Antagonist activity at human P2X7 receptor expressed in HEK293 cells assessed as reduction in benzoyl-ATP-induced intracellular Ca2+ level by Fura-2 dye based fluorescence assay. Format: cell-based. The method, boiled down: (§3)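 hP2X7-HEK293 cells 24–48 h after seeding, loaded with Fura-2-AM 8 μM for 1 h, then washed in Mg²⁺-free Tyrode (2 mM CaCl₂, pH 7.4) for 15–30 min with compound present. Excitation 340/380 nm, emission 520 nm. Basal recording, then BzATP injected (100 μM final). [Ca²⁺]c from Grynkiewicz equation. Blockade as percent of BzATP peak in Tyrode-only wells; triplicates.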

Assay [3] deals with T3, P2X purinoceptor 7 (Homo sapiens) (UniProt Q99572).
T3 sequence (whole entry): T2 sequence (Q99572 whole entry)
The assay is described as §2. The note with it: filed as antagonist. Format: cell-based. In outline:
as §3

The next assay relates to Peritoneal macrophage. Description: Inhibition of Il-1beta production in LPS-stimulated C57BL/6 mouse peritoneal macrophages pre-incubated for 15 mins followed by ATP addition for 30 mins by ELISA method. In kind it is functional, tissue-based. The note with it: time 45.0 min. In outline: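 Thioglycolate-elicited peritoneal macrophages from 6–8-week male C57BL/6 mice, 3 × 10⁵ cells/well. Primed 4 h with LPS 1 μg/mL (E. coli 026:B6), then serum-free DMEM with compound for 15 min, then ATP for 30 min. Supernatant IL-1β measured by ELISA, expressed as percent of ATP-only control. Triplicates from three mice.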
For orientation: In an ELISA, binding on a coated surface is turned into a signal by an enzyme label.

In assay [4] the target is T4, P2X purinoceptor 1 (Rattus norvegicus) (UniProt P47824).
T4 sequence (whole entry): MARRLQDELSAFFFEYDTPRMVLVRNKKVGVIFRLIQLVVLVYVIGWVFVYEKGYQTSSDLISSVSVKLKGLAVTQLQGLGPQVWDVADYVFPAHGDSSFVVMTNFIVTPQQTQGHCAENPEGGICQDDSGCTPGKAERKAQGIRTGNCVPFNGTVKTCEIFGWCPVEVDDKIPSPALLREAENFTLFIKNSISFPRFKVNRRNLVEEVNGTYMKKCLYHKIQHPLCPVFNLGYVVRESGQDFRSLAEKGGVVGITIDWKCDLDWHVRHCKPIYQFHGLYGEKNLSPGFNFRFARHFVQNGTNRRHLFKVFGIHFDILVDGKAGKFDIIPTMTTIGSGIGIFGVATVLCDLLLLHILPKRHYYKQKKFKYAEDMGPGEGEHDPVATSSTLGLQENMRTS
As to the kind of experiment: Antagonist activity at rat P2X1 receptor expressed in Xenopus laevis oocytes assessed as reduction in ATP-induced channel currents at 100 uM by TEVC electrophysiology assay relative to control. In kind it is cell-based. Conditions: Oocyte. In outline:
as §1

The target of assay [5] is T3, P2X purinoceptor 7 (Homo sapiens). Description: Antagonist activity at human P2X7 receptor expressed in Xenopus laevis oocytes assessed as reduction in ATP-induced channel currents at 100 uM by TEVC electrophysiology assay relative to control. Format: cell-based. Conditions: Oocyte, filed as antagonist. In outline: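 Oocytes injected with 50 nL His-tagged hP2X7 cRNA (0.5 mg/mL), kept 1–2 days at 16–18 °C. Recorded in low divalent-cation solution (90 mM NaCl, 0.5 mM CaCl₂, 5 mM HEPES) at −70 mV. ATP 300 μM for 2 s after 3 min static compound incubation. Current normalized to control amplitude. Triplicates from three oocytes, two frogs.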

Assay [6] concerns the target T2, P2X purinoceptor 7. Description: Antagonist activity at human P2X7 receptor expressed in HEK293 cells assessed as reduction in benzoyl-ATP-induced YO-PRO-1 dye uptake pre-incubated for 20 mins before YO-PRO-1 addition and measured after 25 mins by fluorescence plate reader analysis relative to control. Format: cell-based. In outline:
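Stably transfected hP2X7-HEK293 cells, 48 h after seeding, in Mg²⁺-free Krebs-HEPES (0.2 mM CaCl₂, pH 7.4). Compound preincubation 20 min, then YO-PRO-1 2 μM, then BzATP 30 μM. Fluorescence at 485/520 nm read for 25 min. Each well normalized to Fmax (0.5% Triton X-100) and Fmin (2 M MnCl₂): F = (Fx − F0)/(Fmax − Fmin). Triplicates from three cultures. IC50 is the concentration halving BzATP-induced uptake.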

The term inhibition denotes the share of the control response that was lost under treatment. One may read the IC50 as the concentration at which inhibition is half-maximal. As for `O=C(Cn1cnc2c(Cl)ncnc21)c1ccc(Cl)cc1Cl`, the inhibition entry in assay [1] and in assay [4] was “inactive” in each case. For the same compound, the IC50 was determined as 13.7 µM on P2X purinoceptor 7 [2] and 9 µM at P2X purinoceptor 7 [6]. Besides, the inhibition entry in assay [3] was “Dose-dependent effect”; in the assay with Peritoneal macrophage it was “Dose-dependent effect”; in assay [5], 47%.

The values are drawn from ChEMBL document CHEMBL4706687, “Synthesis and Pharmacological Evaluation of Novel Non-nucleotide Purine Derivatives as P2X7 Antagonists for the Treatment of Neuroinflammation” (J Med Chem, 2021).
